Active and inactive are the calls of the source.
Tests used:
Mus musculus [1] = test: Anxiolytic activity against CF1 mouse assessed as increase in latency to enter in the dark compartment 7.5 mg/kg for 5 mins; format: functional, organism-based; parameters: dose 7.5 mg/kg
Method in brief: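 Light/dark box with a black, room-lit small compartment and a white large compartment lit at 400 lx. Male CF1 mice were acclimated at least 1 h under dim red light and dosed i.p. 30 min before testing. Recorded were latency to first entry and time spent in the light area. Values are mean ± SEM (N = 19-22), analysed by one-way ANOVA then SNK.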

Mus musculus [2] = test: Effect on locomotory activity in CF1 mouse assessed as change in spontaneous activity at 3 to 30 mg/kg; format: functional, organism-based
Method in brief: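 Mice were habituated singly for 10 min in photocell activity cages and then dosed i.p. Diazepam was given in 10% propylene glycol. After 30 min, crossings were recorded for 15 min. n = 10–16, ANOVA then SNK.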

Mus musculus [3] = test: Anxiolytic activity against CF1 mouse assessed as increase in number of rearings at 7.5 mg/kg after 30 mins by hole-board assay; format: functional, organism-based; parameters: dose 7.5 mg/kg
Method in brief: (§1)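 Hole-board set 15 cm high and divided into 16 squares, with photocells counting head-dips. Male CF1 mice were dosed i.p. and placed centrally 30 min later under dim light. Over 5 min, head-dips, rearings and squares crossed were counted. Values are mean ± SEM (N = 15), analysed by one-way ANOVA then SNK.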

Mus musculus [4] = test: Effect on locomotory activity in CF1 mouse assessed as reduction in spontaneous activity at 100 mg/kg; format: functional, organism-based; parameters: dose 100 mg/kg
Method in brief: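 Male CF1 mice were habituated 10 min in photocell activity cages, then dosed i.p. (n = 10-16). Thirty minutes later crossings were recorded over 15 min. Values are mean ± SEM, analysed by one-way ANOVA then SNK.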

Mus musculus [5] = test: Antidepressant activity in CF1 mouse assessed as decrease in duration of immobility at 7.5 mg/kg during final 4 mins of the 6 mins session by forced swimming test; format: functional
Method in brief: (§2)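 Male adult CF1 mice given i.p. doses in saline (pH 7.0), N = 10. Each mouse swam 6 min in a 30 cm-diameter cylinder holding 20 cm of water at 25 ± 1 °C. Immobility was timed over the last 4 min. Values are mean ± SEM, analysed by ANOVA against saline.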

Mus musculus [6] = test: Effect on short term memory of CF1 mouse assessed as reduction in step down latency at 7.5 mg/kg by passive avoidance test; format: functional
Mus musculus [7] = test: Potentiation of pentobarbital-induced sleeping time in CF1 mouse at 100 mg/kg; format: functional, organism-based; parameters: dose 100 mg/kg
Method in brief: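 Male CF1 mice (N = 9-12) were dosed i.p. and given sodium pentobarbital 40 mg/kg i.p. 30 min later. Sleeping time was recorded as the interval from loss to recovery of the righting reflex. Values are mean ± SEM, analysed by ANOVA against controls.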

Mus musculus [8] = test: […] of CF1 mouse assessed as reduction in step down latency at 0.85 mg/kg by passive avoidance test; format: functional
Mus musculus [9] = test: Anxiolytic activity against CF1 mouse assessed as suppression of oxotremorine-treated tremors at 7.5 mg/kg; format: functional, organism-based; parameters: dose 7.5 mg/kg
Method in brief: (§3)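 Male CF1 mice were given the test drug i.p. in saline 30 min before oxotremorine 0.5 mg/kg. Each mouse was then placed alone in an acrylic cage for observation of tremor. Values are median (interquartile range), analysed by Kruskal–Wallis then Mann–Whitney U against saline + oxotremorine.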

Mus musculus [10] = organism: Mus musculus; test: Anticonvulsant activity against CF1 mouse assessed as protection against PTZ-induced convulsions for 60 mins; format: functional, organism-based
Method in brief: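 Male adult CF1 mice (n = 10/group) dosed i.p.; 30 min later pentylenetetrazol 88 mg/kg s.c. Each mouse placed alone in an acrylic chamber and watched 60 min for clonic convulsions lasting over 3 s. Read-out is the fraction of mice convulsing, analysed by Fisher's exact test.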

Mus musculus [11] = test: Anxiolytic activity against CF1 mouse assessed as suppression of oxotremorine-treated tremors at 10 mg/kg; format: functional, organism-based; parameters: dose 10 mg/kg; method in brief: as §3
Mus musculus [12] = test: Effect on long term memory of CF1 mouse assessed as reduction in latency during aquisition at 100 mg/kg by passive avoidance test; format: functional
Method in brief: (§4)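 Step-down inhibitory avoidance in male CF1 mice with i.p. dosing 30 min before training. Stepping down during training gave a 0.3 mA scrambled foot shock for 15 s. The latency to step down during training was recorded, with no exclusion criterion applied. N = 20 per group; values are median (interquartile range).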

Mus musculus [13] = test: Anxiolytic activity against CF1 mouse assessed as increase in time spent in light compartment at 7.5 mg/kg in presence of ritanserin for 5 mins; format: functional, organism-based; parameters: dose 7.5 mg/kg
Method in brief: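 Male CF1 mice received ritanserin 2 mg/kg i.p. (in 10% DMSO) 30 min before the test drug at 7.5 mg/kg i.p. The light/dark test followed 30 min later, scoring latency to first entry and time in the light compartment. Values are mean ± SEM (N = 8-10), analysed by one-way ANOVA/SNK.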

Mus musculus [14] = test: Anxiolytic activity against CF1 mouse assessed as suppression of oxotremorine-treated tremors at 3 mg/kg; format: functional, organism-based; parameters: dose 3 mg/kg
Method in brief: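 Mice received treatment i.p. 30 min before oxotremorine 0.5 mg/kg in saline. Each mouse was then placed alone in a transparent cage immediately after injection and tremor was scored. Data given as median (interquartile range); Kruskal–Wallis then Mann–Whitney U against saline + oxotremorine.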

Mus musculus [15] = test: Anxiolytic activity against CF1 mouse assessed as reduction in number in crossings at 200 mg/kg after 30 mins by hole-board assay; format: functional, organism-based; parameters: dose 200 mg/kg; method in brief: as §1
Mus musculus [16] = test: Effect on short term memory of CF1 mouse assessed as reduction in latency during aquisition at 100 mg/kg by passive avoidance test; format: functional; method in brief: as §4
Mus musculus [17] = test: Antidepressant activity in CF1 mouse assessed as decrease in duration of immobility at 10 mg/kg during final 4 mins of the 6 mins session by forced swimming test; format: functional, organism-based; parameters: dose 10 mg/kg; method in brief: as §2
Mus musculus [18] = test: Antidepressant activity in CF1 mouse assessed as decrease in duration of immobility at 30 mg/kg during final 4 mins of the 6 mins session by forced swimming test; format: functional, organism-based; parameters: dose 30 mg/kg; method in brief: as §2
Mus musculus [19] = test: Antidepressant activity in CF1 mouse assessed as decrease in duration of immobility at 3 mg/kg during final 4 mins of the 6 mins session by forced swimming test; format: functional; method in brief: as §2
Mus musculus [20] = test: Anxiolytic activity against CF1 mouse assessed as increase in number of crossings at 7.5 mg/kg after 30 mins by hole-board assay; format: functional, organism-based; parameters: dose 7.5 mg/kg; method in brief: as §1
Mus musculus [21] = test: Anxiolytic activity against CF1 mouse assessed as increase in number of head dips at 7.5 mg/kg after 30 mins by hole-board assay; format: functional, organism-based; parameters: dose 7.5 mg/kg; method in brief: as §1
Mus musculus [22] = test: Anxiolytic activity against CF1 mouse assessed as increase in number of head dips at 7.5 mg/kg after 30 mins in presence of ritanserin by hole-board assay; format: functional, organism-based; parameters: dose 7.5 mg/kg
Method in brief: (§5)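 Male CF1 mice received ritanserin 2 mg/kg i.p. in 10% DMSO 30 min before the test drug at 7.5 mg/kg i.p. The 5 min hole-board session began 30 min later, counting head-dips, crossings and rearings. Values are mean ± SEM (N = 8-14), analysed by ANOVA/SNK.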

Mus musculus [23] = test: Anxiolytic activity against CF1 mouse assessed as increase in number of crossings at 7.5 mg/kg after 30 mins in presence of ritanserin by hole-board assay; format: functional, organism-based; parameters: dose 7.5 mg/kg; method in brief: as §5
Mus musculus [24] = test: Anxiolytic activity against CF1 mouse assessed as reduction in number in head dips at 200 mg/kg after 30 mins by hole-board assay; format: functional, organism-based; parameters: dose 200 mg/kg; method in brief: as §1
Mus musculus [25] = test: Effect on long term memory of CF1 mouse assessed as reduction in latency during aquisition at 7.5 mg/kg by passive avoidance test; format: functional; method in brief: as §4

COC(=O)C1=CO[C@@H](O[C@H]2O[C@H](CO)[C@@H](O)[C@H](O)[C@H]2O)[C@@H]2C([C@@H]3NCCc4c3[nH]c3ccccc43)=CC[C@H]12 [PSYCHOLLATINE]
Activity (Mus musculus [1]): Active
Activity (Mus musculus [2]): inactive
Activity (Mus musculus [3]): Active
Activity (Mus musculus [4]): Active
Activity (Mus musculus [5]): 56.41 s
Activity (Mus musculus [6]): 9.6 s
Activity (Mus musculus [7]): Active
Activity (Mus musculus [8]): 8.3 s
Activity (Mus musculus [9]): Active
Activity (Mus musculus [10]): inactive
Activity (Mus musculus [11]): Active
Activity (Mus musculus [12]): 5 s
Activity (Mus musculus [13]): inactive
Activity (Mus musculus [14]): Active
Activity (Mus musculus [15]): Active
Activity (Mus musculus [16]): 6.8 s
Activity (Mus musculus [17]): inactive
Activity (Mus musculus [18]): inactive
Activity (Mus musculus [19]): 48.88 s
Activity (Mus musculus [20]): Active
Activity (Mus musculus [21]): Active
Activity (Mus musculus [22]): inactive
Activity (Mus musculus [23]): inactive
Activity (Mus musculus [24]): Active
Activity (Mus musculus [25]): 13.4 s
